Test results from ChEMBL document CHEMBL4513216, “Probing the Open Global Health Chemical Diversity Library for Multistage-Active Starting Points for Next-Generation Antimalarials” (ACS Infect Dis, 2020).

Assay: Toxicity liver stage against HepG2, at 10uM
Assay type: cell-based
Design: test concentration 10 uM, cell line HepG2-A16-CD81EGFP
Details: human, HepG2-A16-CD81EGFP cells; read-out: INHIBITION
Outline: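 Uninfected HepG2-A16-CD81EGFP cells, 3 × 10^3 per well, 1536-well, plated on prespotted compound at 10 μM final, parasite-free screening media added to match infected plates; puromycin 10 μM positive, DMSO 0.5% negative; run in parallel with 48 h PbLuc assay at 37 °C, 5% CO2; viability by CellTiter-Glo luminescence, normalized to controls.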

Row | SMILES | cytotoxicity at 10 µM
1 | O=C(c1ccco1)N1CCC2(CC1)CCN(c1ncccn1)CC2 | 4.59%
2 | CC(C)N[C@@H]1CO[C@H](CNC(=O)c2cccs2)[C@H]1O | -3.65%
3 | O=C(O)C[C@@H]1CCN(C(=O)C2CCCC2)C[C@@H]1CCN1CCCCC1 | -6.51%
4 | Cc1[nH]c2nc(CNc3ccccc3Cl)nn2c(=O)c1C | -1.29%
5 | COc1c[nH]c(C(=O)Nc2nc(C)cs2)cc1=O | -44.4%
6 | Cc1nn(-c2ccc(C(=O)O)cc2)c2c1C(c1ccsc1)SCC(=O)N2 (stereo unspecified) | 0.153%
7 | CC(C)c1sc(Br)nc1C(=O)NCc1ccco1 | -2.89%
8 | CCN(c1ccsc1C(=O)N1CCC(C)CC1)S(=O)(=O)c1ccccc1 | 14.7%
9 | CCN1C(=O)[C@H]2CN(Cc3cccnc3)C[C@H]2C12CCN(C(C)=O)CC2 | -1.8%
10 | COc1ccc(C[C@H]2CN(C(=O)c3ccn(C)n3)CC[C@H]2OC)cc1 | 5.12%
11 | O=C(C1CCOC1)N1CCC2(CCCNC2)CC1 (stereo unspecified) | -1.74%
12 | COc1cccc(-c2cnc3n2CCC32CCN(C(C)=O)CC2)c1 | -2.05%
13 | O=C(c1ccsc1)N1CCC2(CCN2Cc2ccc(F)cc2)C1 (stereo unspecified) | -144%
14 | O=C1CC2(CCN(c3nncs3)C2)CN1c1ccc2c(c1)OCCO2 (stereo unspecified) | 6.66%
15 | O=C(c1ccco1)N1CC[C@H]2C[C@@H](c3nccs3)O[C@@H]2C1 | 0.428%
16 | CCc1c(C(=O)O)nnn1-c1cc(C)ccc1C | -23.7%
17 | CCc1c(C)n(CCOC)c2nc3ccccc3n2c1=O | -0.277%
18 | O=C(NCCCN1CCOCC1)c1cc(-c2ccc3c(c2)CCO3)n[nH]1 | -3.73%
19 | COCCNC(=O)Cn1nc(C(C)C)c2cnn(C(C)(C)C)c2c1=O | -21.9%
20 | CC(C)CCn1[nH]c(CNc2ccccc2)nc1=O | 1.62%
21 | Cc1nn(CC(=O)N2CCN(c3ccc(F)cc3)CC2)c(C)c1Cl | 6.87%
22 | Cc1cc(C(=O)NCc2cnn(C)c2C)nc(N2CCCCCC2)n1 | 2.01%
23 | COC(=O)CCn1ccc(=O)c2ccc(OC)cc21 | 17.1%

Row | SMILES | cytotoxicity at 10 µM
24 | FC(F)(F)c1cc(C2CCN(c3cnccn3)CC2)n2ccnc2n1 | -1.53%
25 | CC(C)N1CCCC1c1cc(C(F)(F)F)[nH]n1 (stereo unspecified) | 0.171%
26 | COc1cc2cc3c(nc2cc1OC)OCCN(CC1CC1)C3 | 5.37%
27 | Cc1ncc2c(n1)CN(Cc1ncc(C(C)(C)C)o1)CC2 | 0.96%
28 | COc1c(C)cnc(CN2CCn3c(C)nnc3C2)c1C | -4.97%
29 | Cc1cc(C)c(S(N)(=O)=O)cc1C(=O)NCCN1CCC(C)CC1 | -0.77%
30 | O=C(NCc1ccon1)c1c(F)cc(Br)cc1F | 12.3%
31 | Cc1cc2ccccc2n1CC(=O)NC(C)C(=O)N1CCOCC1 (stereo unspecified) | 3.57%
32 | Cn1cnc2c1CCN(CC(=O)NC1CCCCNC1=O)C2 (stereo unspecified) | -5.97%
33 | CNS(=O)(=O)CC(=O)N1CCC(c2ccc(F)c(F)c2)CC1 | 0.696%
34 | CCS(=O)(=O)NCCNC(C)(C)c1nc(C)cs1 | -0.396%
35 | N#CCCN(C(=O)CCc1cscn1)c1ccc2c(c1)OCCO2 | -2.12%
36 | O=C(COCc1ccccc1)NCc1ccc(O)c(F)c1 | 1.05%
37 | Cc1cc(CN(C)C(=O)CC(C)C)no1 | -3.57%
38 | O=C(NCCc1nccs1)N1CCC(n2cccc2)CC1 | 5.87%
39 | CCOC(=O)NCCNC(=O)c1cc2ccccc2nc1N1CCCC1 | -7.74%
40 | Cc1csc(CN(C)CCCOc2cccc(C#N)c2)n1 | -7.03%
41 | CC(C)(C)C(Cn1ccnc1)NC(=O)NCc1ccco1 (stereo unspecified) | -1.85%
42 | COC(=O)c1ccccc1S(=O)(=O)NC(=O)c1cccc2c1OCCO2 | -12.5%
43 | CC(CN1CCOCC1)NC(=O)NCc1ccoc1 (stereo unspecified) | -5.52%
44 | Cc1cc(C)n(CCCNC(=O)C(C)NC(=O)CC2CCCCC2)n1 (stereo unspecified) | -1.06%
45 | COCCN(Cc1cnn(C)c1)Cc1ccc(C)o1 | -0.0972%
46 | Cc1nnc(CN(C)CCCOc2cccc(Cl)c2)o1 | 2.51%

Row | SMILES | cytotoxicity at 10 µM
47 | CC(C)n1nc2c(cc1=O)CN(CCOc1ccc(C#N)cc1)CC2 | 14.9%
48 | CC(C)CNC(=O)c1[nH]nc(C2CC2)c1Br | 2.71%
49 | Cc1cccc(C(C)CNC(=O)N2CCOCC3(CCOCC3)C2)c1 (stereo unspecified) | 8.84%
50 | CC(C)(C)C(O)CN1CCN(CC(=O)NC2CCOCC2)CC1 (stereo unspecified) | -8.06%
51 | CC(C)(C)c1nc(CNC(=O)N2CCc3ccccc3C2CO)no1 (stereo unspecified) | 6.56%
52 | Cc1ccc(C2CSCCN2C(=O)c2ccc(C(N)=O)cc2)o1 (stereo unspecified) | -2.12%
53 | CCc1nnsc1C(=O)NC1CCN(c2ccccn2)CC1 | -2.49%
54 | O=C(c1cccnc1-n1cncn1)N1CCN(CC2CC2)CC1 | -10.9%
55 | O=C(c1ccncc1F)N1CCc2ncnc(-c3ccncc3)c2CC1 | 2.75%
56 | CCn1c(CN(C)C)nnc1C1CCN(Cc2ccccn2)CC1 | 12.5%
57 | CC(C)c1nc(CN(C)C(=O)C2CC(=O)N(Cc3ccncc3)C2)cs1 (stereo unspecified) | -3.75%
58 | CC(=O)N[C@@H]1CN(C(=O)c2cc3sccc3[nH]2)C[C@H]1c1ccc(C)o1 | 8.98%
59 | CCc1ccc(CN2CCN(c3ccc(Cl)nn3)CC2)nc1 | -2.98%
60 | CCC[C@@H]1CN(c2ncnc3sccc23)C[C@H]1C(=O)O | 1.96%
61 | C[C@@H]1CN(C(=O)C2CCS(=O)(=O)CC2)C[C@]1(C)O | -4.11%
62 | Cc1ccc(OCCN(C)C(=O)CCCC(N)=O)c(C)c1 | 1.47%
63 | COc1ccccc1-c1ncc(CN2C[C@@H](N(C)C)[C@H](C(C)C)C2)s1 | -12.3%
64 | CN(Cc1nncn1C)c1nccc(C2CCCC2)n1 | -1.14%
65 | COc1ccc(CN2CC[C@@H](N)[C@@H](OC)C2)cc1Cn1cncn1 | -3.7%
66 | Cc1cccc(C(C(=O)N2CC(c3cccnc3)C2)N(C)C)c1 (stereo unspecified) | -4.8%
67 | Cc1cnn(-c2cncc(C(N)=O)c2)c1 | 3.04%
68 | CC(=O)NCc1cc2n(n1)CCN(Cc1cccc(CCN)c1)C2 | -19.5%
69 | Cc1ncoc1C(=O)N1CCOC(CCCC(C)C)C1 (stereo unspecified) | 8.29%

Row | SMILES | cytotoxicity at 10 µM
70 | COC(=O)NCC(=O)N1CCC(c2nc3cc(F)ccc3[nH]2)CC1 | 3.67%
71 | Cc1ccc(N2Cc3cnn(Cc4ccc(F)cc4)c3C2)nn1 | 0.209%
72 | c1cnnc(N2CCC(c3nnc(Cn4ccnc4)n3C3CC3)CC2)c1 | 6.71%
73 | Cc1cnc(C)c(N2CCN(Cc3ccc(-c4cc[nH]n4)o3)CC2)n1 | -5.01%
74 | O=C(Nc1ccc(CCN2CCOCC2)cc1)C1CCCC1 | -16%
75 | COc1cc(C2(C(=O)N3CCCC(n4cncn4)C3)CC2)ccc1C (stereo unspecified) | -6.16%
76 | Cc1cc(C)n(CC2CCCCN2CCc2ccncc2)n1 (stereo unspecified) | -7.07%
77 | Cc1cc(C)n(CC(=O)N2CCC(Nc3cccnn3)CC2)n1 | -0.397%
78 | COC1CCN(C(=O)Cc2csc(-c3ccc(F)cc3)n2)CC1 | -6.16%
79 | CC(C)c1nc(C2CCCN(C(=O)Cn3ccccc3=O)C2)no1 (stereo unspecified) | -16.3%
80 | Cc1cc(NC(=O)CNC2CCc3nc(C(C)C)nn3C2)no1 (stereo unspecified) | -3.87%
81 | CC(C)N(CC(N)=O)Cc1csc(C(C)(C)C)n1 | -5.13%
82 | CCN(CC)C(=O)C1CCCN1C(=O)c1cccc(-n2cnnn2)c1 (stereo unspecified) | -14.9%
83 | Cc1noc(C(C)C)c1C(=O)NCC(c1ccccc1)N(C)C (stereo unspecified) | -7.72%
84 | COc1ccc(CCC(=O)N2CCCC(n3cncn3)C2)cc1 (stereo unspecified) | -21%
85 | CC(O)CN1CCN(C(=O)c2ccn(-c3ccc(F)cc3)n2)CC1 (stereo unspecified) | -6.11%
86 | CN(C)c1cc(CNC(=O)c2ccccc2Cl)ccn1 | -8.28%
87 | N#CC1CCN(C(=O)NCCc2ccc(Cl)s2)CC1 | -16.1%
88 | CNC(=O)CN1CCN(C(=O)c2ccn(C)c(=O)c2)CC1 | -16%
89 | CCn1cnnc1CNC(=O)c1cc(Cl)c(I)cc1OC | -14.4%
90 | CCCn1nc2c(cc1=O)CN(CCN1CCCC1=O)CC2 | -11.6%
91 | c1ccc(-c2nc(CN3CCCC(Cn4cncn4)C3)cs2)cc1 (stereo unspecified) | -9.53%
92 | Cc1ccc(-c2nc(CN3CCCC(Cn4cncn4)C3)cs2)o1 (stereo unspecified) | -22.2%

Row | SMILES | cytotoxicity at 10 µM
93 | CCOc1ncccc1CNC(=O)c1cc(C)on1 | -19%
94 | COc1cccc(CNCc2c(C(C)C)nn(C)c2N(C)C)c1OC | 1.87%
95 | COCCc1noc(CN2CCN(CC(O)c3ccccc3)CC2)n1 (stereo unspecified) | 2.67%
96 | CC(O)CN1CCC(CNCc2c[nH]nc2C(C)(C)C)CC1 (stereo unspecified) | -8.55%
97 | Cn1cccc1C(=O)N1CCc2c(CNS(C)(=O)=O)cncc2C1 | 4.68%
98 | CNc1cc(C2CCCN2C(=O)c2ccc(=O)[nH]n2)ccn1 (stereo unspecified) | -5.04%
99 | Cc1nn(C)c(N(C)C)c1CNCc1nnc2n1CCCCC2 | -5.68%
100 | O=C(c1ccncc1)N1CCCC2(CCN(c3cccnc3)C2=O)C1 (stereo unspecified) | -131%
101 | c1ccc(Cn2cc3c(n2)C(CNCC2CCOCC2)OCC3)nc1 (stereo unspecified) | -149%
102 | O=C(c1cccnc1)N1CCC[C@]2(C[C@H](Oc3ncccc3F)CO2)C1 | 0.37%
103 | Fc1cccnc1O[C@@H]1CN(Cc2ccco2)[C@@H]2CCCO[C@@H]21 | 5.08%
104 | Cc1ccc(C(=O)N2C[C@@H]3CCCO[C@@H]3[C@H](N(C)Cc3ccco3)C2)o1 | 5.51%
105 | Cc1ccc(CN2CCC3(CCC(C(=O)N(C)C)O3)CC2)o1 (stereo unspecified) | -2.63%
106 | CC(Cn1ccnc1)NCc1cc(Br)c2c(c1)OCO2 (stereo unspecified) | 12.9%
107 | CN(C)C(=O)CN1CCOCC2(CCN(CC3CCOC3)CC2)C1 (stereo unspecified) | 7.54%
108 | Cc1ccoc1C(=O)N1CC[C@H]2[C@@H]1CCC(=O)N2c1cccnc1 | -70.4%
109 | O=C(NC1COC2(CCN(CC3CCC3)CC2)C1)c1ccccn1 (stereo unspecified) | -1.95%
110 | CN1C[C@H]2CC[C@@H](CC1=O)N2C(=O)c1cc2ccccc2[nH]c1=O | -7.66%
111 | O=C1C[C@@H]2CC[C@H](CN1)N2c1cc(-c2ccccc2F)nc2ccnn12 | 20.4%
